Activity calls are given as the source filed them. The calls are words filed in the database; no cut-off is given here. Bridge positions count the residues as written; N and C are the ends. Square brackets hold non-standard residues; d marks the D form. Side chains are listed from the residue outwards. Peptide text beside a SMILES is read from it. * marks the point of attachment. ξ: configuration not given here. FITC = O=C1OC2(c3ccc(O)cc3Oc3cc(O)ccc32)c2ccc(NC(=S)*)cc21; ξtBuAla = CC(C)(C)CC(N)C(=O)O; ξD = NC(CC(=O)O)C(=O)O; ξDap = NCC(N)C(=O)O; βAla = NCCC(=O)O
How the values were obtained:
[1] = test system: MCF7; test: Cytotoxicity against human MCF7 cells assessed as cell viability at 20 uM after 24 hrs by MTT assay; format: functional; details: MCF7, 24 h, read-out: Activity
[2] = target: T1, Estrogen receptor (Homo sapiens) (UniProt P03372); test: Binding affinity to recombinant human GFP-fused ERalpha LBD (301 to 553 residues) expressed in Escherichia coli BL21(DE3) after 40 mins in presence of 17beta-estradiol by fluorescence polarization assay; details: in the assay text read “ERalpha LBD” for “GFP-fused ERalpha LBD”
T1 sequence (whole entry): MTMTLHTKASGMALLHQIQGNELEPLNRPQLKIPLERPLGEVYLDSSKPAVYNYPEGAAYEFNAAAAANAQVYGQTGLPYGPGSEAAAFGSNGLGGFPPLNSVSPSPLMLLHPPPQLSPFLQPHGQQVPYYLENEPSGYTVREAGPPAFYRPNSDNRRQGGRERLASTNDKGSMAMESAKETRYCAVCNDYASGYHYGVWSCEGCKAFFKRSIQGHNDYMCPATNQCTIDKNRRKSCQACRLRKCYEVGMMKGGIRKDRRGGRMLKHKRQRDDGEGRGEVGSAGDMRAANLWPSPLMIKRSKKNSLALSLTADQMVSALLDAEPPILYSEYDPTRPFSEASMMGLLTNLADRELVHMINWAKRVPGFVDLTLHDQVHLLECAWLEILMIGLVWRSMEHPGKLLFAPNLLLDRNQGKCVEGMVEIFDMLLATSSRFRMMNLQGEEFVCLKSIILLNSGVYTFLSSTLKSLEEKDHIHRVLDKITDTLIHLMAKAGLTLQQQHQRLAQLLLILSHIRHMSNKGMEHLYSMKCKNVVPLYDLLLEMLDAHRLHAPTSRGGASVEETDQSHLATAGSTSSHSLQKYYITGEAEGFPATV

[3] = target: T1, Estrogen receptor (Homo sapiens); test: Binding affinity to recombinant human GFP-fused ERalpha LBD (301 to 553 residues) expressed in Escherichia coli BL21(DE3) in presence of ERalpha inhibitor 4-hydroxytamoxifen by ITC
Outline: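 ITC at 25 °C. 50 μM peptide injected in 2 μL steps into 5 μM ERα LBD in 50 mM Tris pH 8.0, 150 mM NaCl, 1 mM TCEP containing 0.1 mM 4-hydroxytamoxifen instead of estradiol. Isotherm fitted.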

[4] = Drug uptake in human U2OS cells assessed per million cells at 5 uM after 3 hrs by FACS analysis; format: ADME, cell-based
Outline: (§1)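 Adherent cells seeded overnight, then exposed to 5 μM FITC-labelled peptide or DMSO in FBS-free medium, 3 h, 37 °C. After PBS washes (three), about 10000 cells per sample analysed by flow cytometry; mean cellular fluorescence intensity calculated. More than two independent experiments, SEM.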

[5] = target: T1, Estrogen receptor (Homo sapiens); test: Binding affinity to recombinant human GFP-fused ERalpha LBD (301 to 553 residues) expressed in Escherichia coli BL21(DE3) in presence of 17beta-estradiol by ITC
Outline: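 ITC at 25 °C. 2 μL injections of 50 μM peptide into 5 μM ERα LBD in 50 mM Tris pH 8.0, 150 mM NaCl, 1 mM TCEP, 0.1 mM 17β-estradiol. Binding isotherm fitted for affinity.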

[6] = Drug uptake in human MCF7 cells assessed per million cells at 5 uM after 3 hrs by FACS analysis; format: ADME, cell-based; details: mcf7, 3 h; outline: as §1
[7] = target: T1, Estrogen receptor (Homo sapiens); test: Inhibition of recombinant human GFP-fused ERalpha LBD (301 to 553 residues) expressed in human […] cells assessed as downregulation of 17beta-estradiol-induced transcription at 5 uM preincubated for 4 hrs followed by E2 addition measured after 20 hrs by dual luciferase reporter gene assay; format: cell-based
Outline: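 U2OS cells in phenol red-free DMEM with 10% charcoal-stripped FBS, transfected 4 h with pEGFP-C1-ERα, 3XERE firefly luciferase reporter and pRL-TK Renilla plasmids. Peptides for 4 h, then 10 nM E2 or DMSO for 20 h. Lysates read by dual-luciferase; firefly normalized to Renilla, then to DMSO-treated control. SEM from more than two independent experiments.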

[8] = target: T1, Estrogen receptor (Homo sapiens); test: Inhibition of ERalpha in human MCF7 cells assessed as downregulation of 17beta-estradiol-mediated pS2 mRNA expression at 5 uM preincubated for 4 hrs followed by 17beta-estradiol addition measured after 16 hrs by quantitative RT-PCR analysis; format: cell-based
Outline: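 MCF-7 cells hormone-depleted 72 h in phenol red-free DMEM with 5% charcoal-treated serum, given peptides or DMSO for 4 h, then 100 nM 17β-estradiol or DMSO for 16 h. pS2 mRNA measured by quantitative RT-PCR, normalized to β-actin. Three independent experiments, mean ± SEM.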

Row | SMILES | viability at 20 µM [1] [%] | Activity [2] | also measured
1 | CC[C@H](C)[C@@H]1NC(=O)C[C@H](NC(=O)[C@H](CCCNC(=N)N)NC(=O)CCNC(=O)[C@H](Cc2c[nH]c3ccccc23)NC(C)=O)C(=O)NCC(C(=O)N[C@@H](CCCNC(=N)N)C(=O)N[C@@H](CC(C)C)C(=O)N[C@@H](CC(C)C)C(=O)N[C@@H](CCC(N)=O)C(N)=O)NC(=O)C(CC(C)(C)C)NC1=O (some centres not stated) | 53.9 |  | 
2 | CC[C@H](C)[C@@H]1NC(=O)C[C@H](NC(=O)[C@H](CCCNC(=N)N)NC(=O)CCNC(=S)Nc2ccc3c(c2)C(=O)OC32c3ccc(O)cc3Oc3cc(O)ccc32)C(=O)NCC(C(=O)N[C@@H](CCCNC(=N)N)C(=O)N[C@@H](CC(C)C)C(=O)N[C@@H](CC(C)C)C(=O)N[C@@H](CCC(N)=O)C(N)=O)NC(=O)C(CC(C)(C)C)NC1=O (some centres not stated) |  | Active | 
3 | CC[C@H](C)[C@@H]1NC(=O)C[C@H](NC(=O)[C@H](CCCNC(=N)N)NC(=O)CCNC(=O)[C@H](Cc2c[nH]c3ccccc23)NC(C)=O)C(=O)NCC(C(=O)N[C@@H](CCCNC(=N)N)C(=O)N[C@@H](CC(C)C)C(=O)NC(CC(C)(C)C)C(=O)N[C@@H](CCC(N)=O)C(N)=O)NC(=O)[C@H](CC(C)C)NC1=O (some centres not stated) | 43.1 |  | 
4 | CC[C@H](C)[C@@H]1NC(=O)C[C@H](NC(=O)[C@H](CCCNC(=N)N)NC(=O)CCNC(=S)Nc2ccc3c(c2)C(=O)OC32c3ccc(O)cc3Oc3cc(O)ccc32)C(=O)NCC(C(=O)N[C@@H](CCCNC(=N)N)C(=O)NC(CC(C)(C)C)C(=O)N[C@@H](CC(C)C)C(=O)N[C@@H](CCC(N)=O)C(N)=O)NC(=O)[C@H](CC(C)C)NC1=O (some centres not stated) |  | Active | Activity [3]: inactive; Drug uptake [4]: Active; Activity [5]: Active; Drug uptake [6]: Active
5 | CC[C@H](C)[C@@H]1NC(=O)C(NC(=O)[C@H](CCCNC(=N)N)NC(=O)CCNC(=O)[C@H](Cc2c[nH]c3ccccc23)NC(C)=O)CNC(=O)C(CC(=O)N[C@@H](CCC(N)=O)C(=O)NC(CC(C)(C)C)C(=O)N[C@@H](CCCNC(=N)N)C(=O)NC(CC(C)(C)C)C(N)=O)NC(=O)C(CC(C)(C)C)NC1=O (stereo partly drawn) (Ac-W[βAla]R[ξDap]I[ξtBuAla][ξD]([Gln-ξtBuAla-Arg-ξtBuAla-NH2]); lactam 4-C) | 79.2 |  | inhibition [7]: inactive; inhibition [8]: inactive
6 | CC[C@H](C)[C@@H]1NC(=O)C[C@H](NC(=O)[C@H](CCCNC(=N)N)NC(=O)CCNC(=O)[C@H](Cc2c[nH]c3ccccc23)NC(C)=O)C(=O)NCC(C(=O)N[C@@H](CCCNC(=N)N)C(=O)N[C@@H](CC(C)C)C(=O)N[C@@H](CC(C)C)C(=O)N[C@@H](CCC(N)=O)C(N)=O)NC(=O)[C@H](CC(C)C)NC1=O (some centres not stated) | 64.5 |  | 
7 | CC[C@H](C)[C@@H]1NC(=O)C[C@H](NC(=O)[C@H](CCCNC(=N)N)NC(=O)CCNC(=O)[C@H](Cc2c[nH]c3ccccc23)NC(C)=O)C(=O)NCC(C(=O)N[C@@H](CCCNC(=N)N)C(=O)NC(CC(C)(C)C)C(=O)N[C@@H](CC(C)C)C(=O)N[C@@H](CCC(N)=O)C(N)=O)NC(=O)[C@H](CC(C)C)NC1=O (some centres not stated) | 53.9 |  | 
8 | CC[C@H](C)[C@@H]1NC(=O)C[C@H](NC(=O)[C@H](CCCNC(=N)N)NC(=O)CCNC(=S)Nc2ccc3c(c2)C(=O)OC32c3ccc(O)cc3Oc3cc(O)ccc32)C(=O)NCC(C(=O)N[C@@H](CCCNC(=N)N)C(=O)N[C@@H](CC(C)C)C(=O)NC(CC(C)(C)C)C(=O)N[C@@H](CCC(N)=O)C(N)=O)NC(=O)[C@H](CC(C)C)NC1=O (some centres not stated) |  | Active | 
9 | CC[C@H](C)[C@@H]1NC(=O)C(NC(=O)[C@H](CCCNC(=N)N)NC(=O)CCNC(=S)Nc2ccc3c(c2)C(=O)OC32c3ccc(O)cc3Oc3cc(O)ccc32)CNC(=O)C(CC(=O)N[C@@H](CCC(N)=O)C(=O)NC(CC(C)(C)C)C(=O)N[C@@H](CCCNC(=N)N)C(=O)NC(CC(C)(C)C)C(N)=O)NC(=O)C(CC(C)(C)C)NC1=O (stereo partly drawn) ({FITC-βAla}-R[ξDap]I[ξtBuAla][ξD]([Gln-ξtBuAla-Arg-ξtBuAla-NH2]); lactam 2-C) |  | inactive | Drug uptake [4]: Active; Drug uptake [6]: Active
